Source: ChEMBL document CHEMBL4145607, “Tamarixetin Exhibits Anti-inflammatory Activity and Prevents Bacterial Sepsis by Increasing IL-10 Production” (J Nat Prod, 2018)
Calls of active or inactive are those of the source. The calls are words filed in the database; no cut-off is given here.

Tests used:
[1] = tested on: BMDC; test: Cytotoxicity against C57BL/6 mouse BMDC assessed as effect on cell viability up to 100 uM after 24 hrs by luminescence assay; format: cell-based
In short: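 BMDCs came from C57BL/6 marrow cultured 7 days with 10 ng·mL−1 GM-CSF. Cells at 1 × 10^4 per well were incubated 24 h with 6.25–200 μM compound, with DMSO and H2O2 controls. Viability was read as ATP by luminescence. Means ± SEM.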

[2] = tested on: BMDC; test: Inhibition of LPS-induced immune response in C57BL/6 mouse BMDC assessed as reduction in TNFalpha secretion up to 25 uM pretreated for 30 mins followed by LPS-challenge measured after 6 hrs by ELISA; format: functional, cell-based
In short: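 Mouse BMDCs (female C57BL/6 bone marrow, GM-CSF-derived, ≥90% CD11c+ on day 7) pretreated 30 min with graded compound concentrations, then stimulated with LPS 50 ng/mL for 6 h. Supernatant TNF-α, IL-6, IL-10 and IL-12p70 quantified by sandwich ELISA. Mean ± SEM vs LPS-only cells; experiments repeated at least three times.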

[3] = target: T1, Toll-like receptor 4 (Mus musculus) (UniProt Q9QUK6); test: Inhibition of LPS-induced TLR4 activation in C57BL/6 mouse BMDC assessed as reduction in IkappaBalpha degradation at 25 uM pretreated for 30 mins followed by LPS-challenge measured after 15 to 90 mins by Western blot analysis; format: cell-based
T1 sequence (whole entry): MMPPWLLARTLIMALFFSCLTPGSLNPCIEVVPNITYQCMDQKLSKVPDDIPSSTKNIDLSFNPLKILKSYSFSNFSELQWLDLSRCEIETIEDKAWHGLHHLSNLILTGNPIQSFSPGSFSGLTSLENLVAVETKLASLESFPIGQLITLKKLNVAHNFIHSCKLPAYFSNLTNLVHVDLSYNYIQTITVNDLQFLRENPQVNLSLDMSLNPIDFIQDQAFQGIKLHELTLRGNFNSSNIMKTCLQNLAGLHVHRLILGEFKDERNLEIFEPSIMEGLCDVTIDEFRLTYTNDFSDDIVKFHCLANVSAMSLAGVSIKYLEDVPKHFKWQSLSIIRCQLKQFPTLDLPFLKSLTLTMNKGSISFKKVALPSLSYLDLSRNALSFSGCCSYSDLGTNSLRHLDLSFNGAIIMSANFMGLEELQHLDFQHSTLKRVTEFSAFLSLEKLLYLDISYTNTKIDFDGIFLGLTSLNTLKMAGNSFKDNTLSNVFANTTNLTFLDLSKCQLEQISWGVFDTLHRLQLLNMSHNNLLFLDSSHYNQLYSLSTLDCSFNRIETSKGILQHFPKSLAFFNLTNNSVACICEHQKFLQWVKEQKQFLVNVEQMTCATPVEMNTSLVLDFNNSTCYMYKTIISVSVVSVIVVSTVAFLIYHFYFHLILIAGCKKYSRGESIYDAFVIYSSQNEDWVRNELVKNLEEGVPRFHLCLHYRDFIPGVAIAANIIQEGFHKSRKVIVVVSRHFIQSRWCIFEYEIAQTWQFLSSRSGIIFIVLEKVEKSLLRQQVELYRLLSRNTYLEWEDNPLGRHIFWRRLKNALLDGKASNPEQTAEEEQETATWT
In short: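 BMDCs were pretreated 30 min with 25 μM compound, then stimulated with LPS 50 ng·mL−1 for the indicated times. Lysates (25 μg protein) were run on 10% SDS-PAGE and immunoblotted for phospho/total ERK, JNK, p38 and Akt, plus COX-2, IκBα and α-tubulin, with ECL detection. Representative of three experiments.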

[4] = target: Mitogen-activated protein kinase 8 (Homo sapiens) (UniProt P45983); test: Binding affinity to human C-terminal His6-tagged JNK1alpha1 (1 to 364 residues) expressed in Escherichia coli by tryptophan fluorescence quenching assay
Sequence of Mitogen-activated protein kinase 8 (Homo sapiens) (P45983 whole entry, the tested form may be a part): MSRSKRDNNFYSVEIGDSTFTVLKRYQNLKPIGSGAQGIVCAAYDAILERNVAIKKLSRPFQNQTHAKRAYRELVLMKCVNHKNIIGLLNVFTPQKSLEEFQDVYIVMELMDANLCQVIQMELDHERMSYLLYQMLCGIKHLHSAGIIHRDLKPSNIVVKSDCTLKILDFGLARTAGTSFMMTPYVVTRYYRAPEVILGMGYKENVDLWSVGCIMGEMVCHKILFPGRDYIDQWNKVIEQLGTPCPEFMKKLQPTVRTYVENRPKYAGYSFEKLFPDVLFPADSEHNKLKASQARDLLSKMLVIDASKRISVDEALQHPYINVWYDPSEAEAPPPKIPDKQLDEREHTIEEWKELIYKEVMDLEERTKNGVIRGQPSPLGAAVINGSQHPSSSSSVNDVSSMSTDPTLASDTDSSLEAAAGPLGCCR
In short: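 C-terminally His6-tagged human JNK1 (10 μM) was titrated with compound (0–100 μM; final protein:inhibitor 1:10) in 50 mM sodium phosphate, 100 mM NaCl, pH 8.0, at 25 °C. Tryptophan emission was recorded at 290–600 nm with excitation at 290 nm.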

[5] = tested on: BMDC; test: Increase in microRNA155 expression in LPS-induced C57BL/6 mouse BMDC at 25 uM pretreated for 30 mins followed by LPS-challenge measured after 6 hrs by qRT-PCR analysis; format: functional, cell-based
In short: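 Total RNA was extracted from BMDCs with TRIzol and reverse transcribed. miR-146a, miR-155 and miR-187 were quantified by real-time qPCR with gene-specific primers.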

[6] = tested on: Mus musculus; test: Antiinflammatory activity in Balb/c mouse model of LPS-induced endotoxemia assessed as reduction in serum TNFalpha level at 1 mg/kg, ip pretreated for 1 hr followed by LPS-challenge measured after 2 hrs by ELISA; format: functional, organism-based
In short: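 BALB/c mice were dosed with 1 mg·kg−1 i.p. 1 h before LPS 10 mg·kg−1 i.p. Serum was taken 2 h later, and TNF-α, IL-6 and IL-10 were measured by sandwich ELISA. Means ± SEM.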

[7] = tested on: Mus musculus; test: Antiinflammatory activity in Balb/c mouse model of LPS-induced endotoxemia assessed as reduction in TNFalpha level in lungs at 1 mg/kg, ip pretreated for 1 hr followed by LPS-challenge measured after 12 hrs by ELISA; format: functional, organism-based
In short: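 BALB/c mice got 1 mg·kg−1 i.p. 1 h before i.p. LPS 10 mg·kg−1. After 12 h, TNF-α and IL-6 in lung lysates were measured by sandwich ELISA. Means ± SEM.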

[8] = tested on: BMDC; test: Inhibition of Escherichia coli K1 infection-induced immune response in C57BL/6 mouse BMDC assessed as reduction in TNFalpha secretion at 25 uM pretreated for 30 mins followed by Escherichia coli K1 infection for 6 hrs by ELISA; format: functional, cell-based
In short: (§1)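 BMDCs from C57BL/6 mice were given 25 μM compound and E. coli K1, […]. Timing was: compound 30 min before a 6 h infection; cotreatment for 6 h; or compound for 30–120 min with 6 h infection. Supernatant cytokines (TNF-α, IL-6, IL-10, IL-12p70) were measured by ELISA. At least three experiments in triplicate.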

[9] = tested on: BMDC; test: Inhibition of Escherichia coli K1 infection-induced immune response in C57BL/6 mouse BMDC assessed as reduction in TNFalpha secretion at 25 uM pretreated for 60 to 120 mins followed by Escherichia coli K1 infection for 6 hrs by ELISA; format: functional, cell-based; in short: as §1
[10] = tested on: Mus musculus; test: Antiseptic activity in Balb/c mouse model of Escherichia coli K1 infection-induced sepsis assessed as reduction in serum AST level at 1 mg/kg, ip pretreated for 1 hr followed by Escherichia coli K1 infection measured after 2 hrs by ELISA; format: functional, organism-based
[11] = tested on: Mus musculus; test: Antiseptic activity in Balb/c mouse model of Escherichia coli K1 infection-induced sepsis assessed as reduction in serum blood urea nitrogen level at 1 mg/kg, ip pretreated for 1 hr followed by Escherichia coli K1 infection measured after 2 hrs by ELISA; format: functional, organism-based

COc1ccc(-c2oc3cc(O)cc(O)c3c(=O)c2O)cc1O [TAMARIXETIN]
Activity [1]: Non-Toxic | inhibition [2]: Active | inhibition [3]: Active | K [4]: 4.9 ×10⁵ /M | Activity [5]: Active | Activity [6]: Active | Activity [7]: Active | inhibition [8]: Active | inhibition [9]: inactive | Activity [10]: Active | Activity [11]: Active
